Test [1] relates to A549. Briefly: Prevention of autophagosome degradation in human A549 cells assessed as upregulation of p62 expression at 5 uM after 6 hrs by Western blot analysis. Type of test: functional, cell-based. The method, boiled down:
(§1)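 A549 cells kept in serum-free medium for 1 h, then exposed to 6 μM compound or 5 μM everolimus, with or without bafilomycin A1 (400 nM), for 6 h. LC3 and p62 levels in lysates assessed by Western blot to follow autophagic flux.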
A general note: Immunoblotting shows a protein as a band on a membrane.

For test [2], the system named is A549. Briefly: Induction of autophagy in human A549 cells assessed as increase in conversion of LC3-1 to LC3-2 at 5 uM after 6 hrs by Western blot analysis. The format is functional, cell-based. The method, boiled down: as §1
The test system of test [3] is A549. In words: Induction of autophagic punctation in human A549 cells assessed as increase of puncta with LC3 at 5 uM after 6 hrs by immunofluorescence staining-based microscopic analysis relative to control. Type of test: functional, cell-based. The method, boiled down: (§2)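 A549 cells on chamber slides placed in serum-free medium for 1 h, then exposed for 6 h to 6 μM compound, 5 μM everolimus or 400 nM bafilomycin A1. Fixed in ice-cold methanol for 15 min at −20 °C and blocked. Stained for LC3B, LAMP2 and p62 with Alexa Fluor 488/546/647 secondaries, mounted with DAPI, and puncta assessed by fluorescence microscopy.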

In test [4] the test system is A549. Briefly: Induction of autophagic punctation in human A549 cells assessed as increase of puncta with p62 at 5 uM after 6 hrs by immunofluorescence staining-based microscopic analysis relative to control. Type of test: functional, cell-based. The method, boiled down: as §2
In test [5] the target is Serine/threonine-protein kinase mTOR (Homo sapiens) (UniProt P42345). In words: Inhibition of mTOR phosphorylation at ser2448 in human A549 cells at 5 uM after 3 to 24 hrs by Western blot analysis. The format is cell-based. In a few lines:
(§3)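 A549 total lysates harvested 3, 6, 12 or 24 h after exposure to 6 μM compound or 5 μM everolimus. Western blot on PVDF with antibodies to phospho-mTOR Ser2448, phospho-AKT Thr308 and Ser473, phospho-p70S6K Thr389, phospho-PDK1 Ser241 and PRAS40 Thr246, alongside total proteins and β-actin.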

For test [6] the target is unchanged. In words: Inhibition of mTOR in human A549 cells assessed as downregulation of p70S6K phosphorylation at thr389 at 5 uM after 3 to 24 hrs by Western blot analysis. Type of test: cell-based. The method, boiled down:
as §3

Test [7] concerns A549. Briefly: Inhibition of AKT in human A549 cells assessed as downregulation of PRAS40 phosphorylation at thr246 at 5 uM after 3 to 12 hrs by Western blot analysis. The format is cell-based. In a few lines:
as §3

The source made the active and inactive calls. The rule behind the calls is not given here.

Regarding `CO[C@H]1C[C@@H]2CC[C@@H](C)[C@@](O)(O2)C(=O)C(=O)N2CCCC[C@H]2C(=O)O[C@H]([C@H](C)C[C@@H]2CC[C@@H](OCCO)[C@H](OC)C2)CC(=O)[C@H](C)/C=C(\C)[C@@H](O)[C@@H](OC)C(=O)[C@H](C)C[C@H](C)/C=C/C=C/C=C/1C`, the result in the test on A549 [1], in the test with A549 [3] and with A549 [4] was inactive. The outcome with A549 [2] was Active. The inhibition result in test [5] and in test [6] was “Active” in each case. In the test with A549 [7], the inhibition entry was “inactive”.
